# Screens deposited in PubChem by several laboratories.
# Hits are enriched below; roughly 12% of the tested compounds scored in any of these assays.
# ABCG2 block = ABCG2 efflux pump inhibitors, primary screen, multiplex with ABCB1, IgMXP3 cells, flow cytometry. Broad substrate specificity ATP-binding cassette transporter ABCG2 (Homo sapiens), Q9UNQ0. JC-1 efflux. inhibition, % at 6.6 µM. hit rate 0.1% among 190,000;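 active = inhibition above 80%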;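 also: 0% = DMSO and 100% = nicardipine control wells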
#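 Test system: IgMXP3 cells (ABCG2) mixed with DDAO far-red-labelled CCRF-Adr cells (ABCB1). Reagent: JC-1 transporter substrate. Compound dosing: single test compound dose, 6.6 µM final. Times: 10 min compound exposure, 25 °C. Detection: flow cytometry of retained JC-1 fluorescence. Read-out basis: efflux inhibition in percent versus controls. Controls: nicardipine and DMSO wells.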
# RAM network inh = inhibitors of the yeast RAM network, primary screen, dse1pr::URA3 reporter, 5-FOA selection | inhibition, % at 50 µM | hit rate 1.8% among 190,000 | S. cerevisiae dse1pr::URA3 reporter, 5-FOA growth OD615, 2 d; analog-sensitive cbk1-as2 kinase mutant strain;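 active = inhibition above a set limit, 3 SD over mean compound inhibition, cut at about 8.4% in these data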;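 also: 0% = DMSO-only wells with no growth and 100% = 10 µM 1-NA-PP1 full growth; inhibition rescues growth on 5-FOA so higher OD means more RAM inhibition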
# WT yeast gro inh = growth inhibition of WT strain, primary screen, mitochondrial fusion inhibitor project, WT and mutant strains, chemical genetic; mitochondrial fusion phenotypic screen; inhibition, % at 10 µM; hit rate 2.1% among 190,000; in the data active = inhibition above about 58%; tested in S. cerevisiae
# ABCB1 inh = ABCB1 efflux pump inhibitors, primary screen, cell-based, multiplex, flow cytometry, ABCG2 counter-screen; inhibition, % at 6.6 µM; hit rate 0.067% among 190,000; AID 1326, 2008; CCRF-Adr cells, JC-1 efflux; ATP-dependent translocase ABCB1 (Homo sapiens), P08183; in the data active = inhibition above about 40%;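 also: 0% = vehicle and 100% = reference inhibitor; higher value means more JC-1 retained so stronger ABCB1 efflux block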
# L major viab = Leishmania major promastigote growth inhibition, primary screen; inhibition, % at 10 µM; Leishmania major promastigotes, resazurin fluorescence viability; hit rate 9% among 200,000; in the data active = inhibition above about 50%;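 also: promastigotes grown with compound for 44 hours at 28 °C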
# Numbers without * were called inactive; . = no result given.
SMILES,ABCG2 block,RAM network inh,WT yeast gro inh,ABCB1 inh,L major viab
O=C(/C=C/c1ccccc1[N+](=O)[O-])NCCN1C(=O)S/C(=C\c2ccc(F)cc2)C1=O,1,3,-46,0,-5
CCCNC(=O)OC[C@H]1O[C@H](CCO/N=C/c2ccc(C(=O)N3[C@H](c4ccc(C)cc4)[C@@H](C)CC[C@H]3C(=O)OC)cc2)C=C[C@@H]1Oc1ccc(OC)cc1,1,3,-2,3,0
Cc1cc(OCC(=O)NCCO)cc(C)c1Cl,9,0,4,0,-2
O=C(c1nc(-c2ccccc2)n(-c2ccccc2)n1)N1CCN(S(=O)(=O)c2ccccc2)CC1,2,4,-2,1,58*
Cc1ccccc1N=C1NC(=O)CC(c2ccccc2)S1 (stereo not drawn),2,1,30,0,-4
COc1ccc(C(=O)NC2CCCCCC2)cc1S(=O)(=O)N1CCCC1,1,4,1,0,4
O=C(C[n+]1cccc(NC(=O)c2ccccc2)c1)c1ccc(NC(=O)c2ccccc2)cc1,2,11*,8,0,71*
Cc1nn2c(N3CCN(C(=O)c4ccco4)CC3)cc(C(C)(C)C)nc2c1-c1ccccc1,3,0,-4,1,57*
CN1C(=O)C(N=Nc2ccccc2C(=O)O)N(C)C1=S (stereo not drawn),2,6,-13,1,2
CCOC(=O)C1=C(C)NC(SCC(=O)OC)=C(C#N)C1c1ccc(C(=O)OC)cc1 (stereo not drawn),3,11*,-9,1,2
O=C(CSc1nnc2c3ccccc3c3ccccc3c2n1)Nc1ccccc1F,-1,1,13,0,17
COc1cccc(C(=O)NNC2OC(CO)C(O)C2O)c1 (stereo not drawn),1,4,1,1,-4
O=C(CN1C2=NCCN2c2ccccc21)c1ccc(Br)s1,18,-1,0,0,1
C=CCn1c(SCC(=O)Nc2ccc(-c3nc4ccc(C)cc4s3)cc2)nnc1-c1ccccc1,-4,-1,15,0,-6
CC(=O)CSc1nnc(Cc2ccc3c(c2)OCO3)o1,10,0,-8,2,-4
COc1cc(NC(=O)c2ccc([N+](=O)[O-])o2)ccc1NC(=O)c1cccs1,9,6,95*,1,100*
CCOc1ccc(NC(=O)CSCc2cnn(-c3ccccc3)c2-n2cccc2)cc1,3,10*,36,1,-4
COc1ccc(OC)c(NC(=O)c2ccc(NC(C)=O)cc2)c1,22,1,14,-1,-1
COc1ccccc1N1CCN(C(=S)Nc2ccc(S(=O)(=O)N3CCOCC3)cc2)CC1,-1,2,16,-1,71*
Cc1cc(=O)[nH]c(N=N/C(=N/Nc2ccc(O)cc2)c2ccccc2)n1,1,1,42,0,94*
COC(=O)c1sc(-c2ccccc2)cc1NC(=O)c1cc(OC)cc(OC)c1,-10,8.8*,-12,-4,-3
Cc1ccc(OCCCn2ccnc2)c([N+](=O)[O-])c1,26,1,7,2,72*
COC(=O)c1ccccc1NC(=O)CNc1cc(OC)c(OC)cc1C,77,2,-10,1,-2
CCC(=O)OCC(=O)c1cc(C)n(-c2ccc(Br)cc2)c1C,6,3,19,1,6
CC(C)(CNS(C)(=O)=O)SCc1ccc(Cl)cc1,0,-1,-10,-1,0
SMILES,ABCG2 block,RAM network inh,WT yeast gro inh,ABCB1 inh,L major viab
COc1ccc(-c2csc3nc(-c4ccccc4OC)oc(=O)c23)cc1,0,6,52,0,37
COc1ccc(C2CC(=O)c3cnc(NC(=O)c4cc(OC)cc(OC)c4)nc3C2)cc1 (stereo not drawn),4,4,20,1,-2
O=C(Nc1ccc(OCC(F)(F)C(F)F)c(C(F)(F)F)c1)c1ccccc1O,12,1,75*,0,100*
Oc1ccccc1NCC(O)Cn1ccc2ccccc21 (stereo not drawn),-10,0,58,-6,40
CN(C)c1nc(-c2ccccc2)c2cnn(Cc3ccccc3)c2n1,1,5,29,0,63*
CC1CCCC(C)N1CC(O)COc1c(F)cc(Br)cc1F (stereo not drawn),1,0,-13,0,74*
CCC(=O)N1CCc2cc(S(=O)(=O)NCCN3CCC(C)CC3)ccc21,1,0,15,0,54*
CC(C)c1onc(C(=O)NCc2ccccc2)c1[N+](=O)[O-],1,1,11,0,-8
Cc1ccc(OCCCN2CCOCC2)c([N+](=O)[O-])c1,7,1,-19,0,89*
O=C(Nc1ccc(Cl)c(Cl)c1)Nc1nnc(CC2=CCCCC2)s1,-12,4,-2,-1,0
